Assay results taken from PubChem BioAssay.
The source made the active and inactive calls. Rule as the data show it, unless noted: active = inhibition above about 30%; inactive = the rest.

What was measured:
[1] = HUVEC growth inhibition – cell-based, human, primary screen (AID 575;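 active = viability at or below 30% in both replicate assays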;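 also: 100% = median of untreated cell wells with 0.1% DMSO on each plate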); conditions: HUVEC proliferation, CellTiter-Glo luminescence, 72 h; at 10 µM; stronger effect = lower value
Outline: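 System – primary HUVEC, no more than 12 passages · Medium – Low-serum (2% FBS) EBM, supplemented · Times – 72 h exposure, 37 °C, 5% CO2, 30 min RT equilibration · Measured by – luminescent ATP assay · Read-out – % viability relative to median vehicle-well signal on each plate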

[2] = H69AR cell proliferation blockers – human, duplicate replicates, primary screen (AID 580;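 active = viability at or under a set limit in both replicates, limit being median viability minus 3 SD, cut at about 48% in these data, passing the limit was not always enough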;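 also: 100% = mean luminescence of untreated wells and 0% = no signal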); conditions: H69AR lung tumor cells viability, ATP luminescence, 72 h; at 10 µM; stronger effect = lower value
[3] = MRP1 drug-resistance reversers in H69AR cells – cell-based, doxorubicin co-treatment, pilot screen (AID 601;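 active = viability loss from added drug above about 55%, and viability with drug at most 40%, in both replicates, limit read from the data, passing the limit was not always enough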); conditions: CellTiter-Glo, 72 h, at 10 µM; for differential viability (reversal): stronger effect = higher value
[4] = yeast transport mutant growth inhibition pilot in 384-well plates, post-Golgi transport modulator project (AID 636; in the data active = inhibition above about 31%); conditions: absorbance 615 nm, about 18 h, stronger effect = higher value
[5] = growth suppression of yeast trafficking mutant, preliminary HTS, modulators of trafficking downstream of Golgi apparatus project, 1536-format plate, OD 615 nm (AID 637); conditions: yeast transport mutant growth, absorbance 615 nm, 18 h; stronger effect = higher value
[6] = H69AR cells + 2 uM doxorubicin, measured here: viability with 2 uM doxorubicin, stronger effect = lower value
[7] = H69AR cells, compound alone cytotoxicity

Structure (SMILES) | viability [1] | viability [2] | differential viability (reversal) ([3]; H69AR cells + 2 uM doxorubicin) | viability [3, 6] [%] | viability [3, 7] [%] | inhibition [4] | inhibition [5]
CCOc1ccc(N2CC(C(=O)Nc3ccc(F)cc3F)CC2=O)cc1 (configuration not stated) | 110% (inactive) | 111% (inactive) | 19.7% (inactive) | 90.9 | 111 | -0.26% (inactive) | -5.08% (inactive)
COc1ccccc1N(CN1CCCC1=O)C(=O)c1c(F)cccc1Cl | 95% (inactive) | 97.5% (inactive) | -0.095% (inactive) | 97.6 | 97.5 | -5.2% (inactive) | -0.32% (inactive)
C=CCn1c(SCC(=O)NCC2CCCO2)nnc1C1CCCCC1 (configuration not stated) | 104% (inactive) | 97.5% (inactive) | 9.64% (inactive) | 87.8 | 97.5 | -6.88% (inactive) | -0.32% (inactive)
CCCCC(CC)Cn1c2nc3ccccc3nc2c2c(=N)oc(C)nc21 (configuration not stated) | 3.36% (active) | 1.91% (active) | -0.33% (inactive) | 2.24 | 1.91 | -2.63% (inactive) | 1.59% (inactive)
O=C(NCC1CCCO1)c1cccc(N2CCCC2=O)c1 (configuration not stated) | 90% (inactive) | 90.2% (inactive) | -0.795% (inactive) | 91 | 90.2 | -5.47% (inactive) | 1.9% (inactive)
CCOc1ccc(OCc2cccc(C(=O)N3CCCC3)c2)cc1 | 110% (inactive) | 92.9% (inactive) | 6.89% (inactive) | 86 | 92.9 | -4.13% (inactive) | -3.49% (inactive)
CCOC(=O)c1c(NC(=O)c2ccoc2C)sc2c1CCC2 | 93.3% (inactive) | 78.9% (inactive) | -9.7% (inactive) | 88.6 | 78.9 | -3.82% (inactive) | 0.95% (inactive)
COc1cccc(Nc2nc(=O)[nH]nc2C)c1 | 75.7% (inactive) | 87.3% (inactive) | 10.9% (inactive) | 76.4 | 87.3 | -2.08% (inactive) | 8.57% (inactive)
Cc1cccc2c1nc(-c1ccccc1)n1cnnc21 | 92.3% (inactive) | 86.7% (inactive) | -8.59% (inactive) | 95.3 | 86.7 | 1.2% (inactive) | -6.19% (inactive)
CCS(=O)(=O)c1ccc(S(=O)(=O)CC)s1 | 104% (inactive) | 104% (inactive) | 0.02% (inactive) | 104 | 104 | -2.73% (inactive) | -1.59% (inactive)
OCCn1c(CSc2nnc(-c3ccco3)n2-c2ccccc2)nc2ccc(Cl)cc21 | 68.7% (inactive) | 84.9% (inactive) | 3.29% (inactive) | 81.7 | 84.9 | -5.45% (inactive) | -3.97% (inactive)
CCOC(=O)N1CCC(N(C(=O)Nc2ccc(Cl)c(Cl)c2)C(C)CC)CC1 (configuration not stated) | 79.3% (inactive) | 97.7% (inactive) | 4.27% (inactive) | 93.4 | 97.7 | -2.63% (inactive) | 0.79% (inactive)
CC1=C(C(N)=O)C(c2ccc(Cl)cc2Cl)n2ncnc2N1 (configuration not stated) | 91.8% (inactive) | 101% (inactive) | 16.7% (inactive) | 84.7 | 101 | 0% (inactive) | 6.19% (inactive)
COC(=O)c1[nH]c(C)c(/C(O)=C2\C(=O)C(=O)N(CCCN3CCOCC3)C2c2ccccn2)c1C (configuration not stated) | 109% (inactive) | 104% (inactive) | 7.94% (inactive) | 96.1 | 104 | -0.53% (inactive) | -4.6% (inactive)
CC(O)CN(Cc1cccc(Cl)c1)CC(C)O (configuration not stated) | 100% (inactive) | 99.4% (inactive) | -0.905% (inactive) | 100 | 99.4 | -1.32% (inactive) | 4.13% (inactive)
CCC(=O)c1ccc(OCC(=O)N2CCc3cc(OC)c(OC)cc3C2)cc1 | 101% (inactive) | 82.9% (inactive) | -11.2% (inactive) | 94.1 | 82.9 | -2.34% (inactive) | -4.6% (inactive)
COc1ccc(CN(C(=O)CSc2nnc(-c3ccccc3F)o2)c2ccc(F)cc2)cc1 | 101% (inactive) | 101% (inactive) | 2.2% (inactive) | 98.8 | 101 | -5.2% (inactive) | 2.7% (inactive)
Cn1c(SCc2c(F)cccc2Cl)nnc1-c1cccs1 | 112% (inactive) | 87.9% (inactive) | 10.2% (inactive) | 77.6 | 87.9 | -1.33% (inactive) | -5.87% (inactive)
COc1ccc(CN(C)CC(=O)c2c(N)n(Cc3ccccc3)c(=O)n(C)c2=O)c(OC)c1 | 96.4% (inactive) | 93.9% (inactive) | 10.3% (inactive) | 83.6 | 93.9 | -3.25% (inactive) | 6.51% (inactive)
CCOC(=O)CSc1nnc(CNC(=O)c2ccc(OC)c(OC)c2)n1C | 107% (inactive) | 95.7% (inactive) | -2.17% (inactive) | 97.8 | 95.7 | -1.82% (inactive) | -2.54% (inactive)
CSc1cccc(NC(=O)C2CCN(S(C)(=O)=O)CC2)c1 | 107% (inactive) | 90.3% (inactive) | 0.77% (inactive) | 89.6 | 90.3 | -4.08% (inactive) | 2.06% (inactive)

Structure (SMILES) | viability [1] | viability [2] | differential viability (reversal) ([3]; H69AR cells + 2 uM doxorubicin) | viability [3, 6] [%] | viability [3, 7] [%] | inhibition [4] | inhibition [5]
O=C(Nc1ccc(N2CCOCC2)cc1)C1CC1 | 109% (inactive) | 97.1% (inactive) | 8.07% (inactive) | 89 | 97.1 | -5.33% (inactive) | 3.49% (inactive)
COc1ccc(-c2noc(C3CCCN(C(=O)CCc4ccccc4)C3)n2)cc1 (configuration not stated) | 68.3% (inactive) | 84.3% (inactive) | -5.7% (inactive) | 90 | 84.3 | -1.97% (inactive) | 11.1% (inactive)
O=C(NCC1CCCO1)C1CC(c2ccc(Cl)c(Cl)c2)=NO1 (configuration not stated) | 111% (inactive) | 104% (inactive) | -1.44% (inactive) | 105 | 104 | -0.13% (inactive) | -8.1% (inactive)
O=C(C1CC2CCC1C2)N1CCN(Cc2ccc3c(c2)OCO3)CC1 (configuration not stated) | 103% (inactive) | 99.2% (inactive) | 13.9% (inactive) | 85.3 | 99.2 | -4.68% (inactive) | 3.33% (inactive)
CN(CC(=O)N1CCN(c2ccccn2)CC1)S(=O)(=O)c1ccc2ccccc2c1 | 81.5% (inactive) | 89% (inactive) | 9.23% (inactive) | 79.8 | 89 | -2.63% (inactive) | -3.33% (inactive)
COc1ccc(CN2C(=O)c3ccccc3C2C(=O)NC2CCCC2)c(OC)c1 (configuration not stated) | 104% (inactive) | 86.2% (inactive) | 1.22% (inactive) | 84.9 | 86.2 | 0.53% (inactive) | -4.6% (inactive)
O=C(CN1C(=O)CC(c2ccccc2)=Nc2ccccc21)NCc1ccco1 | 99.2% (inactive) | 92.3% (inactive) | 12.9% (inactive) | 79.4 | 92.3 | -1.82% (inactive) | 13.5% (inactive)
COc1ccccc1Cn1c(-c2ccco2)nc2nc3ccccc3nc21 | 52.5% (inactive) | 59.9% (inactive) | 7.3% (inactive) | 52.6 | 59.9 | -6.93% (inactive) | 8.41% (inactive)
CCOc1ccc(C(=O)Cc2ccc3oc(C(=O)O)cc3c2)c(O)c1 | 89.4% (inactive) | 98.8% (inactive) | 10.4% (inactive) | 88.4 | 98.8 | -4.29% (inactive) | 7.62% (inactive)
Nc1nc(NC(=O)c2cccs2)nn1-c1ccccc1 | 101% (inactive) | 94% (inactive) | 7.31% (inactive) | 86.7 | 94 | -6.45% (inactive) | -4.29% (inactive)
CCOC(=O)C1CCN(C(=O)Nc2ccc(Cl)cc2Cl)CC1 | 100% (inactive) | 104% (inactive) | 19.9% (inactive) | 84.1 | 104 | -4.61% (inactive) | 3.65% (inactive)
Cc1ccc(-c2[nH]nc3c2C(c2ccoc2)C(C#N)=C(N)O3)cc1C (configuration not stated) | 90.2% (inactive) | 86.7% (inactive) | 0.74% (inactive) | 86 | 86.7 | -1.45% (inactive) | -1.27% (inactive)
CC1Cc2ccccc2N1S(=O)(=O)c1ccc2c(c1)n(C)c(=O)c(=O)n2C (configuration not stated) | 80.8% (inactive) | 83.7% (inactive) | -2.65% (inactive) | 86.4 | 83.7 | -4.93% (inactive) | 0% (inactive)
O=C(CSc1nnc(-c2ccncc2)o1)Oc1ccccc1 | 101% (inactive) | 102% (inactive) | 15.9% (inactive) | 85.9 | 102 | -6.4% (inactive) | 3.02% (inactive)
O=C(CN(c1ccc(F)cc1)S(=O)(=O)c1ccc2c(c1)OCCO2)NCC1CCCO1 (configuration not stated) | 96.5% (inactive) | 100% (inactive) | 13.4% (inactive) | 87.1 | 100 | -3.42% (inactive) | 2.54% (inactive)
CCc1ccc(NC(=O)CS(=O)CC(=O)NCC2OCCc3ccccc32)cc1 (configuration not stated) | 101% (inactive) | 99.1% (inactive) | 4.08% (inactive) | 95 | 99.1 | -0.93% (inactive) | 1.75% (inactive)
Cn1c(=O)[nH]c(=O)c2c1nc(N1CCNCC1)n2Cc1cccc2ccccc12 | 85.5% (inactive) | 88.8% (inactive) | 2.38% (inactive) | 86.4 | 88.8 | -1.56% (inactive) | 4.76% (inactive)
Cc1nc2ccc(NC(=O)NCc3ccco3)cc2s1 | 103% (inactive) | 90.6% (inactive) | 7.41% (inactive) | 83.2 | 90.6 | -4.67% (inactive) | 9.37% (inactive)
O=C(Nc1ncnc2sc3c(c12)CCCCC3)c1ccco1 | 91.5% (inactive) | 73.8% (inactive) | -0.73% (inactive) | 74.5 | 73.8 | -2.08% (inactive) | 3.65% (inactive)
O=P1(O)C=C(c2ccccc2)NC(c2ccccc2)=C1 | 108% (inactive) | 91.7% (inactive) | -4.4% (inactive) | 96.1 | 91.7 | -4.93% (inactive) | 0.48% (inactive)
